Screening results deposited in PubChem BioAssay by several laboratories.
MT stabilizer = microtubule stabilizers in HeLa cells, primary screen, imaging, high-content imaging | % tubulin-high responders, % at 10 µM | actives 0.83% (n = 200,000) | AID 2205, 2009 | HeLa tubulin immunostaining HCS, 24 h; share of cells brighter than vehicle mean+2SD;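 active = plate Z-score above 3 for both tubulin-high and condensed-nucleus cell shares, with cell loss under 80%, at 10 µM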;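 note: anti alpha tubulin signal scored within the nucleus-defined area of each cell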
CHOP inh = inhibitors of CHOP promoter induction, primary screen, cell-based, unfolded protein response, luciferase reporter | CHO-K1 CHOP-promoter luciferase, tunicamycin-induced, 15-18 h | inhibition, % at 10 µM | actives 3.8% (n = 220,000);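 active = compounds that reduced the stress-induced luciferase reporter signal by more than about 70% of percent inhibition, limit read from the data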;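 note: 0% = tunicamycin plus vehicle and 100% = wells without tunicamycin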
L major viab = Leishmania major promastigote growth inhibition, primary screen. Leishmania major promastigotes, resazurin fluorescence viability. inhibition, % at 10 µM. actives 9% (n = 200,000); in the data active = inhibition above about 50%;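 note: promastigotes grown with compound for 44 hours at 28 °C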
b-catenin transl = modulators of beta-catenin nuclear translocation, primary screen, imaging, HeLa cells, immunofluorescence, high-content | nuclear translocation activity, % at 5 µM | actives 0.3% (n = 190,000) | AID 1665, 2009;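 active = nuclear translocation activity above 50% at 5 µM, with a well cell count of 50 or more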;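 note: per-cell ratio of nuclear to cytoplasmic median beta-catenin stain intensity; plate controls were DMSO negative control for no effect and GSK-3 inhibitor IX positive control for full effect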
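Read-out: Nuclear/cytoplasmic beta-catenin signal ratio, % activation | Assay system: Human HeLa cell line | Times: 24 h compound exposure at 37°C, 5% CO2 | Signal: Fluorescence imaging of beta-catenin antibody stain plus DAPI | Dosing: 5 µM primary, 0.02–20 µM confirmation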
Dynein cargo inh = inhibitors of GR-EGFP nuclear translocation, primary screen, dynein cargo transport inhibitor project, imaging, high-content, 3617.4 mouse cells. test concentration mostly 20 µM; stimulated with dexamethasone, 1 µM; stronger effect = lower value. z-score, hits read low. actives 0.47% (n = 220,000);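 active = plate z-score of nuclear minus cytoplasmic receptor signal below a set negative limit, without overly bright fluorescence or cell loss, cut at about -3.5 in these data, passing the limit was not always enough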;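 note: z-score of nuclear minus cytoplasmic ring GR-EGFP intensity difference per well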
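Buffer or medium: tet-free, stripped-serum medium; reagent: dexamethasone at 1.0 µM final, 30 min; incubation: 48 h induction, 1 h compound, 30 min dex at 37 °C; measured by: formaldehyde fixation, Hoechst nuclear stain, 10x automated fluorescence imaging; read-out: nuclear-to-cytoplasmic GR-EGFP distribution per well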
Autophagy HCS = autophagy modulators in MEF cells, primary screen, imaging, high-content, MEF GFP-LC3; MEF GFP-LC3 puncta imaging; test concentration mostly 10 µM; calls only at 10 µM (by protocol); actives 0.98% (n = 190,000); AID 463193, 2010;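 active = percentage of spot-positive cells more than 3 SD above its plate mean, without a fluorescence outlier flag or 80% toxicity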;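 note: spot-positive cell cutoff set from DMSO-treated cells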
The depositor's hits bear a star; i = inactive; . = not tested or not shown; + = active, no number. An excerpt weighted towards active compounds, which were near 12% of everything screened.

SMILES	MT stabilizer	CHOP inh	L major viab	b-catenin transl	Dynein cargo inh	Autophagy HCS
Cc1nc2ccc(N=NC3=C(O)CC(C)(C)CC3=O)cc2s1	5	-5	91*	.	1.4	i
Cn1c(=O)[nH]c(=O)c2c1nc(N/N=C/c1ccncc1)n2Cc1ccc(Cl)cc1	.	-4	.	0	-0.28	.
Fc1cccc(-c2cc3nc4c(c(N5CCC6(CC5)OCCO6)n3n2)CCCC4)c1	2	14	37	2	0.64	+
Cc1noc(C)c1S(=O)(=O)N1CCCC(C(=O)NCCc2ccc(Cl)cc2)C1 (stereo unspecified)	2	-13	100*	.	1.5	i
N#CCOC(=O)/C=C/c1ccc2c(c1)OCO2	4	-1	0	-1	-1.4	i
Oc1ccc(/C=N/Nc2nc(N3CCCC3)nc(N3CCCC3)n2)cc1O	2	-126	3	0	-1.5	i
O=C(Nc1cc(C(F)(F)F)ccc1N1CCOCC1)c1ccc(Cl)nc1	2	54	100*	1	1.2	i
CCc1ccc2nc(NC(=O)c3cc(C)on3)sc2c1	38*	.	0	36	0.25	i
O=C(CN1CCc2ccccc21)NC(=O)NC1CCCCC1	.	32	.	1	-0.34	.
COc1cccc2cc(C(C)N(CCCN3CCOCC3)C(=S)Nc3c(C)cccc3C)oc12 (stereo unspecified)	3	16	53*	3	1.2	i
Cc1onc(-c2ccccc2)c1CNC(=O)Nc1ccccc1	.	1	.	0	-0.035	.
Cc1ccc(S(=O)(=O)N2CCN(S(=O)(=O)c3ccccc3)C2c2ccc(N(C)C)cc2)cc1 (stereo unspecified)	2	18	89*	1	1.2	i
Cc1cc(C)nc(N2CCCC(CCC(=O)NCc3ccc(F)c(F)c3)C2)n1 (stereo unspecified)	4	35	0	-1	0.26	i
COc1cc(C2C3=C(CC(C)(C)CC3=O)OC(N)=C2[N+](=O)[O-])ccc1O (stereo unspecified)	4	-10	-5	-3	-0.83	i
COCCN1CCN(c2cc(-c3ccccc3)nc3cc(-c4cccc(F)c4)nn23)CC1	2	80*	87*	0	-1.1	i
CC1CCN(CCCn2c(SCC(=O)Nc3ccccc3Cl)nc3ccccc3c2=O)CC1	2	38	65*	.	0.83	i
CCCn1c(SCC(=O)c2[nH]c(C)c(C(C)=O)c2C)n[nH]c1=O	.	5	.	2	-0.59	.
O=C(CCN=C1NS(=O)(=O)c2ccccc21)N1CCc2ccccc2C1	3	-1	2	1	1.1	i
O=C(C1=C[C@H](c2ccccc2)C[C@H](OCc2ccc(CO)cc2)O1)N1CCCCCCC1	2	-19	22	-4	-1.4	i
Cc1cc(Cl)ccc1OC(C)C(=O)N1CCCN(C(=O)C(C)Oc2ccc(Cl)cc2C)CC1 (stereo unspecified)	3	58	99*	-8	-0.79	i
Cc1ccc(SC(C)C(=O)Nc2cccc(N(C)S(C)(=O)=O)c2)cc1 (stereo unspecified)	2	9	49	-5	-0.93	i
COc1cc(/C=C2/CCc3ccccc3C2=O)cc(OC)c1OC	6	12	55*	4	-0.71	i
CC(C)C(NC(=O)OC(C)(C)C)C(=O)NC(CCC(=O)OCc1ccccc1)C(N)=O (stereo unspecified)	2	-1	-3	0	0.86	i
Brc1ccc(-c2nc(N/N=C/c3cccnc3)c3ccccc3n2)cc1	3	74*	0	-2	-0.6	i
